Experimental data of several laboratories.
Each line is one published result; the experiments were not run side by side.
Target: MAP kinase-activated protein kinase 3 (MAPKAPK3, Homo sapiens, UniProt Q16644)

| SMILES | read-out | action | method | tested at | quantity | result |
| --- | --- | --- | --- | --- | --- | --- |
| CNC(=O)c1cc(Oc2ccc(NC(=O)Nc3ccc(Cl)c(C(F)(F)F)c3)cc2)ccn1 | enzyme activity | inhibitor | – | 10 µM | inhibition | -5% |
| CCCOc1ccc(OC)c(F)c1C(=O)c1ccc(C(=O)N[C@@H]2CNC[C@H]2NC(=O)c2ccc3[nH]ncc3c2)cc1 | enzyme activity | inhibitor | – | 10 µM | remaining activity | 68% |
| N#CCCc1ccc2c(c1)-c1[nH]c3ccc([N+](=O)[O-])cc3c1CC(=O)N2 | cell-free assay | – | – | 0.5 µM | remaining signal | 96.8% |
| Cc1ccc(Nc2nccc(N(C)c3ccc4c(C)n(C)nc4c3)n2)cc1S(N)(=O)=O | enzyme activity | inhibitor | – | 10 µM | inhibition | -3% |
| COc1cc(/C=C/C(=O)CC(=O)/C=C/c2ccc(O)c(OC)c2)ccc1O | enzyme activity | inhibitor | – | 1 µM | activity vs control | 76% |
| CCN(CC)c1ccc(C2=NNC(=O)CC2C)cc1[N+](=O)[O-] (stereo not drawn) | enzyme activity | inhibitor | – | 10 µM | remaining activity | 100% |
| CCN(CC)CCNC(=O)c1c(C)[nH]c(/C=C2\C(=O)Nc3ccc(F)cc32)c1C | enzyme activity | inhibitor | – | 0.3 µM | inhibition | -10% |
| Cn1c(=O)n(-c2ccc(C(C)(C)C#N)cc2)c2c3cc(-c4cnc5ccccc5c4)ccc3ncc21 | enzyme activity | inhibitor | – | 10 µM | remaining activity | 110% |
| O=C(Nc1cnn(-c2csc(C(=O)NC3COC3)c2)c1)Nc1c(F)cccc1Cl | enzyme activity | inhibitor | – | 5 µM | remaining activity | 95.6% |
| Oc1cccc(-c2nc(N3CCOCC3)c3oc4ncccc4c3n2)c1 | enzyme activity | inhibitor | – | 10 µM | remaining activity | 100% |
| COc1cc(Nc2cnc(C#N)c(O[C@H](C)CN(C)C)n2)ncc1-c1cnn(C)c1 | enzyme activity | inhibitor | radiometric | 1 µM | remaining activity | 96% |
| COc1cc2ncnc(Nc3ccc(Oc4ccccc4)c(C)c3C)c2cc1OC | enzyme activity | inhibitor | – | 1 µM | inhibition | -14% |
| COc1cccc2c(NCc3ccccc3)nc(-n3c(N)nc4ccccc43)nc12 | target engagement in cells | inhibitor | chemoproteomics | 20 mM | inhibition | -7.4% |
| FC(F)(F)Oc1cccc(-c2cnc3ccc(-c4ccncc4)nn23)c1 | enzyme activity | inhibitor | radiometric | 5 µM | activity vs control | 97% |
| CC(C)(O)[C@H]1CC[C@H](Nc2ccc3ncc(-c4cccc(C(F)(F)F)c4)n3n2)CC1 | enzyme activity | inhibitor | – | 1 µM | remaining activity | 103% |
| CC(C)(C)c1nc2c(s1)c1nc(N)ncc1c1ccc(NS(=O)(=O)c3c(F)cccc3F)c(F)c12 | enzyme activity | inhibitor | radiometric | 1 µM | remaining activity | 93% |
| c1ccc(CNc2nc(N3CCOc4ccccc43)nc3c2CCCC3)cc1 | target engagement in cells | inhibitor | chemoproteomics | 20 mM | inhibition | -11.1% |
| CCCS(=O)(=O)Nc1ccc(F)c(C(=O)c2c[nH]c3ncc(-c4ccc(Cl)cc4)cc23)c1F | enzyme activity | inhibitor | – | 1 µM | inhibition | < 10% |
